Laboratory results taken from publication PMC9811456 (Molecular Pharmaceutics, 2022).
“And” between values parts separate entries of the source, which are not always exact repeats. Equal entries are not always repeated. “Also recorded” adds a separate entry of the source.

How the values were obtained:
[1] = PK in mice after a single intravenous dose; format: in vivo; conditions: mouse, plasma, 1 mg/kg
[2] = Oral pharmacokinetics and biodistribution in mice; format: in vivo, male CFW mice
MCMV (Smith) = test: Antiviral qPCR assay, MCMV in MEF cells; format: cell-based, murine cytomegalovirus; conditions: CC50/EC50
ADV5 (Adenoid 75) = test: Antiviral CPE assay, ADV5; format: cell-based, adenovirus (AdV-5); conditions: CC50/EC50
[3] = Metabolic stability in rat hepatocytes; format: in vitro ADME
Method in brief: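 In hepatocyte stability, compound at 1 μM was incubated in duplicate with 0.5 × 10^6 cells/mL at 37 °C. Samples were taken over 2 h and quenched and precipitated with ice-cold methanol (1:1). The soluble fraction was analysed by LC–MS/MS.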

EBV (Akata) = test: Antiviral qPCR assay, EBV; format: cell-based, Epstein–Barr virus; conditions: for SI EBV (Akata): CC50/EC50; for EC50: human gammaherpesvirus 4, Akata, 72 h, read-out: EC50 EBV (Akata)
JC virus (MAD-4) = test: Antiviral qPCR assay, JC virus; format: cell-based; conditions: for SI JC virus (MAD-4): CC50/EC50; for EC50: JC polyomavirus, COS-7, 168 h, read-out: EC50 JC virus (MAD-4)
HSV2 (G) = test: microbe, parasite or virus in culture; format: cell-based, herpesvirus 2 (HSV-2)
HCMV (AD169) = test: Antiviral CPE assay, HCMV AD169; format: cell-based, human cytomegalovirus; conditions: CC50/EC50
[4] = cited from earlier work
HSV1 (E-377) = test: microbe, parasite or virus in culture; format: cell-based, herpesvirus 1 (HSV-1)
BK virus (Gardner) = test: Antiviral qPCR assay, BK virus; format: cell-based; conditions: CC50/EC50
VZV (Ellen) = test: microbe, parasite or virus in culture; format: cell-based, varicella-zoster virus
[5] = test system: human foreskin fibroblast (HFF) cells; test: Intracellular conversion to CDV-PP, HFF model; format: cell-based; conditions: 30 nM, 72 h
Method in brief: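 Primary HFF cells (passage ≤10) were seeded at 6 × 10^6 per T-75 flask for 24 h. They were exposed in triplicate to 30 nM compound or vehicle in DMEM/2% FBS at 37 °C, 5% CO2 for 72 h, after preincubating the dosing solutions 24 h at 37 °C. Half the flasks were counted. The rest were rinsed in chilled saline and lysed in methanol:water 70:30. Prodrug, CDV and CDV-PP were measured by LC–MS/MS (5–2000 nM qualified range). Results are mean ± SD.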

HHV-8 (BCBL-1) = test: Antiviral qPCR assay, HHV-8; format: cell-based, human herpes virus 8; conditions: for SI HHV-8 (BCBL-1): CC50/EC50; for EC50: Homo sapiens, BCBL1, 168 h, read-out: EC50 HHV-8 (BCBL-1)
HHV-6B (Z29) = test: Antiviral qPCR assay, HHV-6B; format: cell-based, human herpes virus-6B; conditions: for SI HHV-6B (Z29): CC50/EC50; for EC50: Homo sapiens, MOLT-3, 168 h, read-out: EC50 HHV-6B (Z29)
HCMV (GDG^RK17) = test: Antiviral assay, HCMV GDGRK17; format: cell-based, human cytomegalovirus; conditions: CC50/EC50; single replicate
HSV-2 = conditions: read-out: EC50 against HSV-2; published data ref 42; cited from earlier work
HSV-1 = conditions: read-out: EC50 against HSV-1; published data ref 42; cited from earlier work
HCMV = conditions: read-out: EC50 against CMV; cited from earlier work
vaccinia (Copenhagen) = test: microbe, parasite or virus in culture; format: cell-based
[6] = test system: human adenovirus type 6 (AdV 6), strain tonsil 99 (HAdV-C6); test: Hamster model of AdV; format: in vivo, immunosuppressed male Syrian hamsters; conditions: IP, 37 mg/kg induction then 20 mg/kg three times weekly
Method in brief: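 Male Syrian hamsters were immunosuppressed with IP cyclophosphamide (140 mg/kg induction, then 100 mg/kg). They received IV 3 × 10^10 pfu/kg AdV 6. There were 7 groups (n = 15), including uninfected vehicle and drug-only (1 mg/kg PO QD) controls. Test compound was given at 0.1, 0.3 or 1 mg/kg, and CDV IP (37, then 20 mg/kg thrice weekly) from day −1. Animals were weighed and observed daily. Liver TCID50 (HEK-293) was taken day 5, with serum transaminases. Survival was compared by log-rank and weight by mixed-effect analysis.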

VZV = conditions: read-out: EC50 against VZV; published data ref 42; cited from earlier work
[7] = equimolar oral doses, BCV vs NPP-669

In the case of `CCCCCCCCCCCCCCCCOCCCOP(=O)(O)CO[C@H](CO)Cn1ccc(N)nc1=O` [BCV, brincidofovir], the AUC [1] is reported as 0.171 µg·h/mL, the Cmax [1] is reported as 0.491 µg/mL and the Vd [1] is reported as 3.7 L/kg. For the same compound, the clearance [1] was 7.32 L/h/kg, the half-life [1] was 0.4 h and the “prodrug exposure in liver tissue” value [2, 7] was “significantly higher levels than NPP-669”. For the same compound, the “prodrug levels in intestinal tissue” value [2, 7] was “retained at substantially higher levels than NPP-669 in the intestinal tissue”, the “plasma levels over 24 h” value ([2]; single oral dose, NPP-669 30 mg/kg, BCV equimolar (26 mg/kg)) was > 0.003 μM and > 2 ng/mL and the “SI MCMV (Smith)” value (MCMV (Smith)) was >244. For the same compound, the “SI ADV5 (Adenoid 75)” value (ADV5 (Adenoid 75)) was 46, the half-life at 1 μM [3] was 2.37 h and the hepatocyte CLint at 1 μM [3] was 9.73 µL/min/1e6 cells. For the same compound, the “SI EBV (Akata)” value (EBV (Akata)) was >11, the EC50 (EBV (Akata)) was 0.09 ± 0.09 µM and the “SI JC virus (MAD-4)” value (JC virus (MAD-4)) was >3. For the same compound, the EC50 (JC virus (MAD-4)) was 0.35 ± 0.26 µM, the “SI HSV2 (G)” value (HSV2 (G); CC50/EC50) was >50 and the EC50 (HSV2 (G); Human alphaherpesvirus 2, HFF, read-out: EC50 HSV2 (G)) was 0.02 ± 0.01 µM. The “SI HCMV (AD169)” value (HCMV (AD169)) was 540, the GI toxicity ([4]; daily doses at 10 mg/kg ref 36) was “GI toxicity was noted” and the NOAEL ([4]; twice weekly, in rats over 13 weeks ref 36) was 15 mg/kg. The “SI HSV1 (E-377)” value (HSV1 (E-377); CC50/EC50) was >33, the EC50 (HSV1 (E-377); Human alphaherpesvirus 1, HFF, read-out: EC50 HSV1 (E-377)) was 0.03 ± 0.02 µM and the “SI BK virus (Gardner)” value (BK virus (Gardner)) was 180. For the same compound, the “SI VZV (Ellen)” value (VZV (Ellen); CC50/EC50) was 114, the EC50 (VZV (Ellen); Human alphaherpesvirus 3, HFF, read-out: EC50 VZV (Ellen)) was 0.005 ± 0.005 µM and the intracellular pro-drug level [5] was “highest levels of intracellular pro-drug”. For the same compound, the “SI HHV-8 (BCBL-1)” value (HHV-8 (BCBL-1)) was 690, the EC50 (HHV-8 (BCBL-1)) was 0.001 µM and the “SI HHV-6B (Z29)” value (HHV-6B (Z29)) was 16. It also gave an EC50 (HHV-6B (Z29)) of 0.03 ± 0.02 µM.
For `Nc1ccn(C[C@@H](CO)OCP(=O)(O)O)c(=O)n1` [CDV, cidofovir], the “SI HCMV (GDG^RK17)” value (HCMV (GDG^RK17)) is given as >1034, the EC50 (HSV-2) is given as 5 to 6 µM and the “SI ADV5 (Adenoid 75)” value (ADV5 (Adenoid 75)) is given as >23. The “SI EBV (Akata)” value (EBV (Akata)) was >10, the EC50 (EBV (Akata)) was 10.1 ± 3.44 µM and the EC50 (HSV-1) was 3 to 5 µM. The EC50 (HCMV) was ~1 µM, the “SI JC virus (MAD-4)” value (JC virus (MAD-4)) was >8 and the EC50 (JC virus (MAD-4)) was 18.4 ± 16 µM. The “SI vaccinia (Copenhagen)” value (vaccinia (Copenhagen)) was >10, the EC50 (vaccinia (Copenhagen); Orthopoxvirus vaccinia, HFF, read-out: EC50 vaccinia (Copenhagen)) was 14.6 µM and the “toxicity of the dose needed for antiviral efficacy” value [6] was “low-grade toxicity; also recorded: toxic dose”. For the same compound, the “SI BK virus (Gardner)” value (BK virus (Gardner)) was >26, the “intracellular levels of CDV or CDV-PP” value ([5]; below the detection limit) was ≤ 10 ng/mL and the EC50 (VZV) was 0.5 µM. The “SI HHV-8 (BCBL-1)” value (HHV-8 (BCBL-1)) was >67, the EC50 (HHV-8 (BCBL-1)) was 1.5 ± 0.7 µM and the “SI HHV-6B (Z29)” value (HHV-6B (Z29)) was 10. It also gave an EC50 (HHV-6B (Z29)) of 7.09 ± 3.59 µM.
For `Nc1nc(O)c2ncn(COC(CO)CO)c2n1` [ganciclovir], the “SI MCMV (Smith)” value (MCMV (Smith)) was >19 and the “SI HCMV (AD169)” value (HCMV (AD169)) was >92.
